Results as given in PMC5489371 (Leukemia & lymphoma, 2017).

How the values were obtained:
[1] = tested on: patients treated with single agent panobinostat; details: cited from earlier work
[2] = tested on: patients with relapsed hematologic malignancies; assay: Response assessment, all 27 patients; format: in vivo, human; details: 95% CI: 53.7 – 88.8
Method in brief: (§1)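 Open-label, single-centre, first-in-human 3+3 dose-escalation trial. Adults with relapsed or refractory CLL, Hodgkin or non-Hodgkin lymphoma (WHO 2008) or MM (IMWG criteria) had to have had at least one prior therapy; MM patients had prior immunomodulatory agent and proteasome inhibitor. Test compound was given orally Mon/Wed/Fri for three weeks of each 28-day cycle at 20, 40, 50 or 70 mg, until unacceptable toxicity or progression.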

[3] = tested on: soluble CD44 (sCD44); assay: ELISA for soluble CD44 in serum of MM patients; format: in vivo, human
Method in brief: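 Serum from relapsed multiple myeloma patients was collected at baseline before dosing and on cycle 1 day 15. Soluble human CD44 was measured by ELISA following the kit manufacturer's protocol. Patients took the oral HDAC inhibitor Monday, Wednesday and Friday for three weeks, then one week off, in 28-day cycles.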

[4] = tested on: patients with relapsed MM; assay: Response assessment, multiple myeloma patients; format: in vivo, human
Method in brief: as §1

[5] = tested on: patients with relapsed hematologic malignancies; assay: Phase 1 dose escalation trial of single-agent AR-42: safety and tolerability; format: in vivo, human
[6] = Pharmacokinetic analysis of AR-42 in patient plasma; format: in vivo, human
[7] = tested on: MM cell lines (U266, H929, RPMI 8226, ARH-77, and IM-9); details: MM cell lines and primary MM cells; cited from earlier work
[8] = QTc measurement; format: in vivo, human
[9] = tested on: patients with relapsed lymphoma; assay: Response assessment, lymphoma patients; format: in vivo, human
Method in brief: as §1

[10] = between the 20 and 40 mg dose levels
[11] = between the 40 and 50 mg dose levels

Cc1[nH]c2ccccc2c1CCNCc1ccc(/C=C/C(=O)NO)cc1 [panobinostat]
patients with fatigue [1]: 47.4%

AR-42
patients with stable disease for between 1 and 3 cycles [2]: 20 of 27 | reduction of sCD44, mean difference ([3]; 10 MM patients, 95% CI: 3.19–32.72, paired t-test, p=0.0022): 17.95 | MM patients with decreased sCD44 levels ([3]; baseline vs cycle 1 day 15): nine | MM patients in whom CD44 decreased more than 20% by day 15 ([3]; cycle 1 day 15): four | Cycles of Treatment ([4]; MM patient ID 1, 20 mg (1a)): 1 cycles | Cycles of Treatment ([4]; MM patient ID 4, 40 mg (2a)): 3 cycles | Cycles of Treatment ([4]; MM patient ID 5, 40 mg (2a)): 18 cycles | Cycles of Treatment ([4]; MM patient ID 6, 40 mg (2a)): 3 cycles | Cycles of Treatment ([4]; MM patient ID 7, 40 mg (1b)): 3 cycles | Cycles of Treatment ([4]; MM patient ID 8, 40 mg (1b)): 1 cycles | Cycles of Treatment ([4]; MM patient ID 10, 50 mg (2b)): 1 cycles | Cycles of Treatment ([4]; MM patient ID 11, 50 mg (2b)): 1 cycles | Cycles of Treatment ([4]; MM patient ID 12, 50 mg (2b)): 1 cycles | Cycles of Treatment ([4]; MM patient ID 13, 50 mg (2b)): 3 cycles | Cycles of Treatment ([4]; MM patient ID 17, 70 mg (3b)): 5 cycles | Cycles of Treatment ([4]; MM patient ID 20, 40 mg (4b)): 2 cycles | Cycles of Treatment ([4]; MM patient ID 21, 40 mg (4b)): 1 cycles | Cycles of Treatment ([4]; MM patient ID 22, 40 mg (4b)): 2 cycles | Cycles of Treatment ([4]; MM patient ID 25, 40 mg (4b)): 2 cycles | Cycles of Treatment ([4]; MM patient ID 26, 40 mg (4b)): 1 cycles | Cycles of Treatment ([4]; MM patient ID 27, 40 mg (4b)): 3 cycles | duration of disease control, one patient with MM ([4]; human, in vivo): 19 months | MM patients who progressed during the first cycle ([4]; of 17 MM patients): four | dose-limiting toxicities (DLTs) ([5]; in vivo): no DLTs were evident | grade 3 or 4 fatigue ([5]; in vivo): no patient suffered grade 3 or 4 fatigue | patients requiring hospitalization ([5]; in vivo): seven | patients requiring temporary holds of study treatment ([5]; in vivo): seven | patients with SAEs possibly, probably, or likely related to AR-42 ([5]; in vivo): five | patients with neutropenia (grade 1 – 3) ([5]; in vivo): 11 patients | patients with neutropenia (grade 1 – 4) ([5]; in vivo): 12 patients | maximum tolerated dose (MTD) ([5]; oral, three times weekly (M-W-F) for three weeks of a 28-day cycle): 40 mg | peak concentration (geometric mean, %CV) ([6]; 20 mg oral, day 19, plasma): 0.335 (65.6) μM | peak concentration (geometric mean, %CV) ([6]; 20 mg oral, day one, plasma): 0.383 (56.2) μM | peak concentration (geometric mean, %CV) ([6]; 40 mg oral, day 19, plasma): 0.830 (27.9) μM | peak concentration (geometric mean, %CV) ([6]; 40 mg oral, day one, plasma): 0.794 (23.8) μM | peak concentration (geometric mean, %CV) ([6]; 50 mg oral, day one, plasma): 1.60 (37.5) μM | fold increase in mean day one AUC0-∞ [6, 10]: 1.9 fold | fold increase in mean day one Cmax [6, 10]: 2.1 fold | fold increase in mean day one AUC0-∞ [6, 11]: 1.7 fold | fold increase in mean day one Cmax [6, 11]: 2.0 fold | potency in comparison to vorinostat [7]: four- to seven-fold more potent | QTc prolongation, highest grade ([8]; all 27 patients, not associated with cardiac events or dose reductions): ≤ 1 grade | mean maximum QTc change ([8]; all patients, range 10 – 60, standard deviation 14.5): 27.4 | duration of disease control, one patient with mantle cell lymphoma ([9]; ongoing): 27 months | best response in patients with relapsed lymphoma ([9]; ten patients): stable disease
